Source: ChEMBL document CHEMBL4219186, “Structure-activity relationships in a new class of non-substrate-like covalent inhibitors of the bacterial glycosyltransferase LgtC” (Bioorg Med Chem, 2018)
Active and inactive are the calls of the source. The rule behind the calls is not given here.

Legend:
LgtC [1] = target: T1, LgtC (Neisseria meningitidis, UniProt Q93EK7); experiment: (§1) Inhibition of recombinant Neisseria meningitidis glycosyltransferase LgtC using UDP-Gal/lactose as substrate preincubated for 30 mins with UDP-Gal followed by lactose addition measured after 20 mins in presence of MnCl2 and calf intestinal phosphatase by malachite green dye based enzyme-coupled colorimetric assay relative to control
T1 sequence (Q93EK7 whole entry): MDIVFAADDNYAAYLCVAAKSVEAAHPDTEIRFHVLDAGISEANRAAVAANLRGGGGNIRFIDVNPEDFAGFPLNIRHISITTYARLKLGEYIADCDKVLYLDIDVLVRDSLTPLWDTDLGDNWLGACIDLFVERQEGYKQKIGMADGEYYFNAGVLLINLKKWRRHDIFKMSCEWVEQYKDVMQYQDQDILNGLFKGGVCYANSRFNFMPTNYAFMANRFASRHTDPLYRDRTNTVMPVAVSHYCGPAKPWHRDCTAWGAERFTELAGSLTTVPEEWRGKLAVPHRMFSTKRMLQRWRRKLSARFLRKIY
In short: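 IC50 set-up using DTT-activated recombinant N. meningitidis LgtC at 20-50% donor turnover. Enzyme was pre-incubated 30 min at 30 °C with inhibitor (0.1-100 or 0.1-50 µM, 10% DMSO), UDP-Gal 28 µM, MnCl2 5 mM, CIP 10 U/mL, CEL 1 mg/mL and Triton 0.01% in 13 mM HEPES pH 7.0. Lactose 2 mM was added for 20 min at 30 °C, then read by Malachite Green phosphate detection at 620 nm.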

[2] = target: T2, LgtC (Neisseria meningitidis) (UniProt Q93EK7); experiment: as §1, with “substrate at 50 uM” for “substrate”
T2 sequence (whole entry): T1 sequence (Q93EK7 whole entry)
In short: (§2)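 Recombinant N. meningitidis LgtC, activated with 10 mM DTT (1:1, 30 min, 30 °C) and set to 20-50% UDP-Gal turnover. It was pre-incubated 30 min at 30 °C with 25 or 50 µM inhibitor in 13 mM HEPES pH 7.0 containing UDP-Gal 28 µM, MnCl2 5 mM, CIP 10 U/mL, CEL 1 mg/mL, Triton 0.01% and 10% DMSO. Lactose 2 mM was then added for 20 min at 30 °C. Malachite Green read at A620; activity taken against a DMSO control.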

[3] = target: T2, LgtC (Neisseria meningitidis); experiment: as §1, with “substrate at 25 uM” for “substrate”; in short: as §2
LgtC [4] = target: T1, LgtC; experiment: (§3) Inhibition of recombinant Neisseria meningitidis glycosyltransferase LgtC using UDP-Gal/lactose as substrate preincubated for 20 mins with UDP-Gal followed by lactose addition measured after 20 mins in presence of MnCl2
In short: (§4)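 Dose-response with DTT-activated recombinant N. meningitidis LgtC at 20-50% donor turnover. Pre-incubation was 20 min at 30 °C with inhibitor (0.1-50 up to 0.1-250 µM, 10% DMSO), UDP-Gal 28 µM, MnCl2 5 mM, CIP 10 U/mL, CEL 1 mg/mL and Triton 0.01% in 13 mM HEPES pH 7.0. Lactose 2 mM was then added for 20 min at 30 °C. Malachite Green A620 read-out; triplicate, mean ± SD.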

[5] = target: T2, LgtC (Neisseria meningitidis); experiment: as §3; in short: as §4
[6] = target: T2, LgtC (Neisseria meningitidis); experiment: Inhibition of recombinant Neisseria meningitidis glycosyltransferase LgtC assessed as ratio of Kinact/Ki using UDP-Gal/lactose as substrate preincubated for 20 mins with UDP-Gal followed by lactose addition measured after 20 mins in presence of MnCl2
In short: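 Kinetic parameters from LgtC activity at ranges of inhibitor (0-50 up to 0-250 µM) after 0, 5, 10 and 20 min pre-incubation. Activity, as % of DMSO control, was plotted against pre-incubation time and fitted exponentially to give Kobs. Kobs was then fitted against [I] with the hyperbolic equation to obtain kinact and Ki. Triplicate.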

LgtC [7] = target: T1, LgtC; experiment: Inhibition of recombinant Neisseria meningitidis glycosyltransferase LgtC using UDP-Gal/lactose as substrate preincubated for 20 mins with UDP-Gal followed by lactose addition measured after 20 mins in presence of MnCl2 by malachite green dye based colorimetric assay; in short: as §4
Haemophilus influenzae [8] = experiment: Potentiation of human serum-induced killing of Haemophilus influenzae R2866 at 100 uM in presence of 30% v/v human serum pre-incubated for 1 hr followed by drug removal and re-plating of colonies for 24 hrs by bacterial viable count method; type: functional, organism-based
In short: (§5)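 Overnight R2866 sBHI culture, diluted to OD590 0.7, was exposed 1 h at 37 °C to 30% v/v normal human serum plus inhibitor (50 or 100 µM); the control received 30% serum alone. Serum and compound were removed by centrifugation and two sBHI washes. Cells were serially diluted and plated on chocolate agar (24 h, 37 °C, 5% CO2) for viable counts. Triplicate, mean.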

Haemophilus influenzae [9] = experiment: Toxicity against Haemophilus influenzae R2866; type: organism-based; conditions: in vivo
Haemophilus influenzae [10] = experiment: Growth inhibition of Haemophilus influenzae R2866 up to 100 uM incubated for 1 hr followed by drug removal and re-plating of colonies for 24 hrs by bacterial viable count method; type: organism-based; conditions: in vivo
In short: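 H. influenzae R2866 was grown overnight in supplemented BHI at 37 °C, 180 rpm, then diluted to OD590 0.7. Cells were exposed 1 h at 37 °C to compound (0-200 µM; final DMSO 10%) or DMSO. They were centrifuged, washed twice with sBHI, serially diluted and plated on chocolate agar (24 h, 37 °C, 5% CO2) for viable counts. Triplicate, mean; unpaired t-test.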

Haemophilus influenzae [11] = experiment: Potentiation of human serum-induced killing of Haemophilus influenzae R2866 at 50 uM in presence of 30% v/v human serum pre-incubated for 1 hr followed by drug removal and re-plating of colonies for 24 hrs by bacterial viable count method; type: functional, organism-based; in short: as §5

Row | SMILES | IC50 (LgtC [1]) | inhibition [2] | inhibition [3] | Ki (LgtC [4]) | Kinact [5] | Ratio [6] | IC50 (LgtC [7]) | other results
1 | COc1ccc(/C=C2\C(=O)N(c3ccc(C(=O)O)cc3)N=C2C(F)(F)F)cc1Br | 2.9 µM | – | – | – | – | – | – | –
2 | COc1ccc(/C=C2\C(=O)N(c3cccc(C(=O)NCCO)c3)N=C2C(F)(F)F)cc1Br | 4.3 µM | – | – | – | – | – | – | –
3 | CCOC(=O)C1=NN(c2ccccc2)C(=O)/C1=C\c1ccc(OC)c(Br)c1 | – | 66% | 61% | – | – | – | – | –
4 | COc1ccc(/C=C2\C(=O)N(c3cccc(C(=O)O)c3)N=C2C(F)(F)F)cc1Br | 3 µM | – | – | – | – | – | – | –
5 | CCOC(=O)c1ccccc1/C=C1\C(=O)N(c2ccccc2)N=C1C(F)(F)F | > 100 µM | – | – | – | – | – | – | –
6 | CC1=NN(c2ccccc2)C(=O)/C1=C\c1ccccc1C(F)(F)F | – | – | – | – | – | – | – | Activity (Haemophilus influenzae [8]): inactive; growth inhibition (GI) (Haemophilus influenzae [9]): Toxic; growth inhibition (GI) (Haemophilus influenzae [10]): Non-Toxic
7 | COc1ccc(/C=C2\C(=O)N(c3ccccc3)N=C2C)cc1Br | > 50 µM | 43% | 33% | – | – | – | – | –
8 | COc1ccc(/C=C2\C(=O)N(c3ccccc3)N=C2C(F)(F)F)cc1Br | 3.1 µM | 84% | 80% | 7.1 µM | 0.0012 s⁻¹ | 163 M⁻¹ s⁻¹ | 6.4 µM | growth inhibition (GI) (Haemophilus influenzae [10]): Non-Toxic; Activity (Haemophilus influenzae [11]): inactive
9 | COc1ccc(/C=C2\C(=O)N(c3ccccc3)N=C2C(=O)O)cc1Br | – | 58% | 35% | – | – | – | – | –
10 | COc1ccc(/C=C2\C(=O)N(Cc3ccccc3)N=C2C(F)(F)F)cc1Br | 12 µM | – | – | – | – | – | – | –
11 | COc1ccc(/C=C2\C(=O)N(c3ccccc3)N=C2C(N)=O)cc1Br | – | 39% | 31% | – | – | – | – | –
12 | CCOC(=O)CC1=NN(c2ccccc2)C(=O)/C1=C\c1ccc(OC)c(Br)c1 | – | 67% | 32% | – | – | – | – | –

More lines, main results first:

Row | IC50 (LgtC [1]) | inhibition [2] | inhibition [3] | Ki (LgtC [4]) | Kinact [5] | Ratio [6] | IC50 (LgtC [7]) | SMILES | other results
13 | 25 µM | – | – | 49 µM | 0.0009 s⁻¹ | 18 M⁻¹ s⁻¹ | 80 µM | O=C1/C(=C\c2ccc(Cl)cc2)C(C(F)(F)F)=NN1c1ccccc1 | –
14 | – | – | – | 4.7 µM | 0.0011 s⁻¹ | 238 M⁻¹ s⁻¹ | 3.3 µM | O=C1/C(=C\c2ccc(OCc3ccccc3)cc2)C(C(F)(F)F)=NN1c1ccccc1 | –
15 | – | – | – | 19 µM | 0.0015 s⁻¹ | 80 M⁻¹ s⁻¹ | 8.9 µM | COc1ccc(/C=C2\C(=O)N(c3ccccc3)N=C2C(F)(F)F)cc1 | –
16 | – | – | – | 6.8 µM | 0.0025 s⁻¹ | 370 M⁻¹ s⁻¹ | 5.8 µM | O=C1/C(=C\c2ccc(O)cc2)C(C(F)(F)F)=NN1c1ccccc1 | –
17 | – | – | – | 88 µM | 0.0016 s⁻¹ | 18 M⁻¹ s⁻¹ | 64 µM | O=C1/C(=C\c2cccc(Cl)c2)C(C(F)(F)F)=NN1c1ccccc1 | –
18 | 18 µM | – | – | 50 µM | 0.0018 s⁻¹ | 36 M⁻¹ s⁻¹ | 38 µM | O=C1/C(=C\c2cccc(OCc3ccccc3)c2)C(C(F)(F)F)=NN1c1ccccc1 | Activity (Haemophilus influenzae [8]): inactive; growth inhibition (GI) (Haemophilus influenzae [9]): Toxic; growth inhibition (GI) (Haemophilus influenzae [10]): Non-Toxic
19 | 28 µM | – | – | 153 µM | 0.002 s⁻¹ | 13 M⁻¹ s⁻¹ | 63 µM | O=C1/C(=C\c2ccccc2)C(C(F)(F)F)=NN1c1ccccc1 | –
